Test results as given in ChEMBL document CHEMBL5058577, “EUbOPEN Chemogenomics Library 2 (Multiplex)” (2022).

Test system: Fibroblast
Assay: Multiplex assay against human fibroblast
Format: toxicity, cell-based
Outline: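 Four dyes were applied at seeding to live cells: Hoechst33342, BioTracker Green Microtubule Cytoskeleton Dye, MitoTracker Red and Annexin V Alexa Fluor 680. Imaging after compound addition used a CQ1 microscope at 37°C and 5% CO2. CellPathfinder machine-learning gating then sorted cells into Hoechst high-intensity objects or normal cells, normal cells into healthy, pyknosed or fragmented nuclei, and pyknosed cells into mitotic or apoptotic, with tubulin, mitochondrial-mass and membrane-permeability phenotypes given as per cents of healthy-nucleus cells.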

[1] = 12 h, 1 µM, compound concentration 1 uM, replicate 1
[2] = 12 h, 1 µM, compound concentration 1 uM, replicate 2
[3] = 12 h, 10 µM, compound concentration 10 uM, replicate 1
[4] = 12 h, 10 µM, compound concentration 10 uM, replicate 2
[5] = 24 h, 1 µM, compound concentration 1 uM, replicate 1
[6] = 24 h, 1 µM, compound concentration 1 uM, replicate 2
[7] = 24 h, 10 µM, compound concentration 10 uM, replicate 1
[8] = 24 h, 10 µM, compound concentration 10 uM, replicate 2
[9] = 48 h, 1 µM, compound concentration 1 uM, replicate 1
[10] = 48 h, 1 µM, compound concentration 1 uM, replicate 2
[11] = 48 h, 10 µM, compound concentration 10 uM, replicate 1
[12] = 48 h, 10 µM, compound concentration 10 uM, replicate 2

In the case of `N#Cc1c(Oc2cccc(OS(=O)(=O)CCCC(F)(F)F)c2)cccc1C(F)(F)F`, the “Population Apoptotic (%)” value [1] is reported as 51%, the “Population Fragmented Nuclei (%)” value [1] is reported as 13% and the “Population Healthy Nuclei (%)” value [1] is reported as 63%. For the same compound, the “Population Hoechst High Intensity Objects (%)” value [1] was 2%, the “Population Membrane Permeable-Phenotype (%)” value [1] was 1% and the “Population Mitochondria Different-Phenotype (%)” value [1] was 7%. The “Population Mitotic Cells (%)” value [1] was 48%, the “Population Normal (%)” value [1] was 97% and the “Population Pyknosed Nuclei (%)” value [1] was 23%. For the same compound, the “Population Tubulin-Different-Phenotype (%)” value [1] was 38%, the “Total Cell Count” value [1] was 146 and the “Population Apoptotic (%)” value [2] was 38%. The “Population Fragmented Nuclei (%)” value [2] was 27%, the “Population Healthy Nuclei (%)” value [2] was 48% and the “Population Hoechst High Intensity Objects (%)” value [2] was 7%. The “Population Membrane Permeable-Phenotype (%)” value [2] was 9%, the “Population Mitotic Cells (%)” value [2] was 61% and the “Population Normal (%)” value [2] was 92%. The “Population Pyknosed Nuclei (%)” value [2] was 24%, the “Population Tubulin-Different-Phenotype (%)” value [2] was 59% and the “Total Cell Count” value [2] was 148. The “Population Apoptotic (%)” value [3] was 31%, the “Population Fragmented Nuclei (%)” value [3] was 14% and the “Population Healthy Nuclei (%)” value [3] was 59%. For the same compound, the “Population Hoechst High Intensity Objects (%)” value [3] was 6%, the “Population Membrane Permeable-Phenotype (%)” value [3] was 1% and the “Population Mitochondria Different-Phenotype (%)” value [3] was 7%. The “Population Mitotic Cells (%)” value [3] was 68%, the “Population Normal (%)” value [3] was 93% and the “Population Pyknosed Nuclei (%)” value [3] was 26%. For the same compound, the “Population Tubulin-Different-Phenotype (%)” value [3] was 36%, the “Total Cell Count” value [3] was 180 and the “Population Apoptotic (%)” value [4] was 66%. The “Population Fragmented Nuclei (%)” value [4] was 42%, the “Population Healthy Nuclei (%)” value [4] was 22% and the “Population Hoechst High Intensity Objects (%)” value [4] was 7%. The “Population Membrane Permeable-Phenotype (%)” value [4] was 13%, the “Population Mitochondria Different-Phenotype (%)” value [4] was 3% and the “Population Mitotic Cells (%)” value [4] was 33%. For the same compound, the “Population Normal (%)” value [4] was 92%, the “Population Pyknosed Nuclei (%)” value [4] was 35% and the “Population Tubulin-Different-Phenotype (%)” value [4] was 75%. The “Total Cell Count” value [4] was 138, the “Population Apoptotic (%)” value [5] was 50% and the “Population Fragmented Nuclei (%)” value [5] was 20%. For the same compound, the “Population Healthy Nuclei (%)” value [5] was 62%, the “Population Hoechst High Intensity Objects (%)” value [5] was 6% and the “Population Membrane Permeable-Phenotype (%)” value [5] was 1%. The “Population Mitochondria Different-Phenotype (%)” value [5] was 4%, the “Population Mitotic Cells (%)” value [5] was 50% and the “Population Normal (%)” value [5] was 93%. The “Population Pyknosed Nuclei (%)” value [5] was 17%, the “Population Tubulin-Different-Phenotype (%)” value [5] was 45% and the “Total Cell Count” value [5] was 148. The “Population Apoptotic (%)” value [6] was 54%, the “Population Fragmented Nuclei (%)” value [6] was 33% and the “Population Healthy Nuclei (%)” value [6] was 50%. For the same compound, the “Population Hoechst High Intensity Objects (%)” value [6] was 3%, the “Population Membrane Permeable-Phenotype (%)” value [6] was 5% and the “Population Mitochondria Different-Phenotype (%)” value [6] was 5%. The “Population Mitotic Cells (%)” value [6] was 45%, the “Population Normal (%)” value [6] was 96% and the “Population Pyknosed Nuclei (%)” value [6] was 16%. For the same compound, the “Population Tubulin-Different-Phenotype (%)” value [6] was 57%, the “Total Cell Count” value [6] was 147 and the “Population Apoptotic (%)” value [7] was 44%. The “Population Fragmented Nuclei (%)” value [7] was 13%, the “Population Healthy Nuclei (%)” value [7] was 59% and the “Population Hoechst High Intensity Objects (%)” value [7] was 5%. The “Population Membrane Permeable-Phenotype (%)” value [7] was 4%, the “Population Mitochondria Different-Phenotype (%)” value [7] was 12% and the “Population Mitotic Cells (%)” value [7] was 55%. The “Population Normal (%)” value [7] was 94%, the “Population Pyknosed Nuclei (%)” value [7] was 27% and the “Population Tubulin-Different-Phenotype (%)” value [7] was 43%. The “Total Cell Count” value [7] was 174, the “Population Apoptotic (%)” value [8] was 61% and the “Population Fragmented Nuclei (%)” value [8] was 40%. The “Population Healthy Nuclei (%)” value [8] was 23%, the “Population Hoechst High Intensity Objects (%)” value [8] was 8% and the “Population Membrane Permeable-Phenotype (%)” value [8] was 18%. For the same compound, the “Population Mitochondria Different-Phenotype (%)” value [8] was 22%, the “Population Mitotic Cells (%)” value [8] was 38% and the “Population Normal (%)” value [8] was 91%. For the same compound, the “Population Pyknosed Nuclei (%)” value [8] was 36%, the “Population Tubulin-Different-Phenotype (%)” value [8] was 77% and the “Total Cell Count” value [8] was 127. The “Population Apoptotic (%)” value [9] was 60%, the “Population Fragmented Nuclei (%)” value [9] was 18% and the “Population Healthy Nuclei (%)” value [9] was 66%. The “Population Hoechst High Intensity Objects (%)” value [9] was 7%, the “Population Membrane Permeable-Phenotype (%)” value [9] was 1% and the “Population Mitochondria Different-Phenotype (%)” value [9] was 5%. For the same compound, the “Population Mitotic Cells (%)” value [9] was 40%, the “Population Normal (%)” value [9] was 92% and the “Population Pyknosed Nuclei (%)” value [9] was 14%. The “Population Tubulin-Different-Phenotype (%)” value [9] was 42%, the “Total Cell Count” value [9] was 145 and the “Population Apoptotic (%)” value [10] was 38%. The “Population Fragmented Nuclei (%)” value [10] was 26%, the “Population Healthy Nuclei (%)” value [10] was 59% and the “Population Hoechst High Intensity Objects (%)” value [10] was 5%. For the same compound, the “Population Membrane Permeable-Phenotype (%)” value [10] was 13%, the “Population Mitochondria Different-Phenotype (%)” value [10] was 2% and the “Population Mitotic Cells (%)” value [10] was 61%. For the same compound, the “Population Normal (%)” value [10] was 94%, the “Population Tubulin-Different-Phenotype (%)” value [10] was 56% and the “Total Cell Count” value [10] was 133. For the same compound, the “Population Apoptotic (%)” value [11] was 52%, the “Population Fragmented Nuclei (%)” value [11] was 20% and the “Population Healthy Nuclei (%)” value [11] was 54%. The “Population Hoechst High Intensity Objects (%)” value [11] was 9%, the “Population Membrane Permeable-Phenotype (%)” value [11] was 2% and the “Population Mitochondria Different-Phenotype (%)” value [11] was 12%. For the same compound, the “Population Mitotic Cells (%)” value [11] was 47%, the “Population Normal (%)” value [11] was 90% and the “Population Pyknosed Nuclei (%)” value [11] was 24%. The “Population Tubulin-Different-Phenotype (%)” value [11] was 47%, the “Total Cell Count” value [11] was 172 and the “Population Apoptotic (%)” value [12] was 59%. For the same compound, the “Population Fragmented Nuclei (%)” value [12] was 43%, the “Population Healthy Nuclei (%)” value [12] was 31% and the “Population Hoechst High Intensity Objects (%)” value [12] was 2%. For the same compound, the “Population Membrane Permeable-Phenotype (%)” value [12] was 23%, the “Population Mitochondria Different-Phenotype (%)” value [12] was 15% and the “Population Mitotic Cells (%)” value [12] was 40%. For the same compound, the “Population Normal (%)” value [12] was 97%, the “Population Pyknosed Nuclei (%)” value [12] was 25% and the “Population Tubulin-Different-Phenotype (%)” value [12] was 89%. The “Total Cell Count” value [12] was 150.
